Test [1] relates to Escherichia coli. The test can be described thus: Minimum inhibitory concentration of compound against Escherichia coli. In kind it is functional. Put shortly: (§1)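 Broth microdilution in Mueller Hinton broth for Gram-negatives, 2-fold series 0.015–1000 µg/mL, inoculum about 5 × 10^5 CFU/mL. Incubated overnight at 35 °C; MIC = lowest well with no visible growth. Some tests included polymyxin B nonapeptide at a level with no antibacterial activity of its own, compared with PMBN-free controls.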

The subject of test [2] is DNA gyrase (Escherichia coli). The test can be described thus: Inhibition of cleavable complex ability of DNA gyrase in Escherichia coli.
The test system of test [3] is Escherichia coli. The test can be described thus: Minimum inhibitory concentration of compound against KL-16 Escherichia coli strain. In kind it is functional. Put shortly:
as §1

The test system of test [4] is Staphylococcus aureus. Nature of the test: Minimum inhibitory concentration of compound against OC6538 Staphylococcus aureus strain. In kind it is functional. Put shortly: (§2)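 Broth microdilution in Luria broth for Gram-positives, 2-fold series 0.015–1000 µg/mL, inoculum about 5 × 10^5 CFU/mL. Incubated overnight at 35 °C; MIC = lowest well concentration with no visible growth.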

The test system of test [5] is Staphylococcus epidermidis. The test can be described thus: Minimum inhibitory concentration of compound against OC2603 Staphylococcus epidermidis strain. It counts as functional. An outline of the steps: as §2
Test [6] deals with Escherichia coli. The test can be described thus: Minimum inhibitory concentration of compound against Escherichia coli KL-16 strain. In kind it is functional. An outline of the steps:
as §1

One may read the MIC as the smallest concentration in the dilution series that meets the test's criterion for growth inhibition.

≈ marks a conversion by molar mass, not a printed value. Peptide text beside a SMILES is read from it.

As to `CC(c1ccc2oc(-c3ccccc3)cc2c1)N(O)C(=O)c1ccccc1-c1ccccc1C(=O)O` (stereo not drawn), the MIC in test [1] was more than 1000 µg/mL; in test [3], more than 1000 µg/mL; in test [4] it was 15.6 µg/mL (≈ 32.7 µM); in test [5], 15.6 µg/mL (≈ 32.7 µM). The compound also had a CC50 in test [2] of 62.5 µg/mL (≈ 131 µM).
On to `COc1cc(C(C)N(O)C(=O)c2ccccc2-c2ccccc2C(=O)O)cc(OC)c1OC` (stereo not drawn), for which the MIC in test [1] was more than 1000 µg/mL; in test [3], more than 1000 µg/mL; in test [4] it was 1000 µg/mL (≈ 2210 µM); in test [5] it was 1000 µg/mL (≈ 2210 µM).
For the compound `CC(c1ccccc1)N(O)C(=O)c1ccccc1-c1ccccc1C(=O)O` (stereo not drawn), the MIC in test [1] was 1000 µg/mL (≈ 2770 µM); in test [3], more than 1000 µg/mL; in test [4], 1000 µg/mL (≈ 2770 µM); in test [5], 1000 µg/mL (≈ 2770 µM).
For the compound `CC(C)C[C@@H]1NC(=O)[C@@H](Cc2ccccc2)NC(=O)[C@H](CCN)NC(=O)[C@@H](NC(=O)[C@H](CCN)NC(=O)[C@@H](N)[C@@H](C)O)CCNC(=O)[C@H]([C@@H](C)O)NC(=O)[C@H](CCN)NC(=O)[C@H](CCN)NC1=O` (HELM PEPTIDE1{T.[Dab].[Dab].[Dab].[dF].L.[Dab].[Dab].T}$PEPTIDE1,PEPTIDE1,3:R3-9:R2$$$V2.0), the minimal inhibitory concentration (MIC) in test [1] was 500 µg/mL (≈ 519 µM); in test [6], more than 500 µg/mL.
Turning to `CC(c1ccc2c(c1)Nc1ccccc1S2)N(O)C(=O)c1ccccc1-c1ccccc1C(=O)O` (stereo not drawn), the MIC in test [1] was more than 1000 µg/mL; in test [3], more than 1000 µg/mL; in test [4] it was 62.5 µg/mL (≈ 130 µM); in test [5] it was 62.5 µg/mL (≈ 130 µM). Moreover, in test [2], the CC50 came to 750 µg/mL (≈ 1550 µM).
For the compound `CC(c1ccc(N2CCN(c3ccccc3)CC2)cc1)N(O)C(=O)c1ccccc1-c1ccccc1C(=O)O` (stereo not drawn), the MIC in test [1] is more than 1000 µg/mL; in test [3] it was more than 1000 µg/mL; in test [4] it was 500 µg/mL (≈ 959 µM); in test [5], 500 µg/mL (≈ 959 µM).
Consider `CCn1cc(C(=O)O)c(=O)c2ccc(C)nc21` [NALIDIXIC ACID], for which the minimum inhibitory concentration (MIC) in test [1] was determined as 1 µg/mL (≈ 4.31 µM); in test [3] it was 8 µg/mL (≈ 34.4 µM); in test [4], 500 µg/mL (≈ 2150 µM); in test [5] it was 250 µg/mL (≈ 1080 µM).
As to `CC(c1ccc2c(ccc3ccccc32)c1)N(O)C(=O)c1ccccc1-c1ccccc1C(=O)O` (stereo not drawn), the MIC is 31.2 µg/mL (≈ 67.6 µM) in test [1], more than 1000 µg/mL in test [3], 31.2 µg/mL (≈ 67.7 µM) in test [4] and 31.2 µg/mL (≈ 67.7 µM) in test [5]. Besides, the CC50 in test [2] came out at 97.7 µg/mL (≈ 212 µM).

Source of the values: ChEMBL document CHEMBL1130179, “DNA gyrase inhibitory and antimicrobial activities of some diphenic acid monohydroxamides” (J Med Chem, 1997).
